Results reported in ChEMBL document CHEMBL4732181, “Pyrazolo[3,4-d]pyrimidine-based dual EGFR T790M/HER2 inhibitors: Design, synthesis, structure-activity relationship and biological activity as potential antitumor and anticonvulsant agents” (Eur J Med Chem, 2021).
The source made the active and inactive calls. The calls are words filed in the database; no cut-off is given here.

Key:
[1] = target: T1, Receptor tyrosine-protein kinase erbB-2 (Homo sapiens, UniProt P04626); assay: Inhibition of HER2 (unknown origin) at 10 uM relative to control
Summary of the method: (§1)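 Cell-free immunoassay kit measuring EGFR T790M/HER2 kinase inhibition. Percent inhibition screened at 10 µM. IC50 obtained from four concentrations (0.01-10 µM) by fitting E(%) = Emax/(1+[I]/ID50) to a dose-response curve. Mean of two independent replicates.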

MCF7 [2] = assay: Induction of apoptosis in human MCF7 cells assessed as late apoptotic cells at IC50 concentration after 24 hrs by annexin-V-FITC/PI staining based flow cytometric analysis (reference value: 0.47%)
WI-38 = assay: Cytotoxicity against human WI-38 cells assessed as reduction in cell viability after 48 hrs by MTT assay; assay type: cell-based; details: WI-38, 48 h
Summary of the method: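 Cells from ATCC grown in DMEM with 10% FBS, insulin and 1% penicillin-streptomycin. Plated at 1.2-1.8 × 10,000 cells/well for 24 h, then exposed to compounds in DMSO vehicle for 48 h. MTT 0.5 mg/ml added for 2 h; absorbance read at 570 nm. Experiments run in triplicate.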

Mus musculus [3] = assay: Anticonvulsant activity against mouse model of LiCa/pilocarpine-induced status epilepticus assessed as spectral edge frequency at 20 mg/kg, po for 10 days by EEG method relative to control; assay type: functional; details: time 10 day
Summary of the method: (§2)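 Male mice (20-30 g), five per group, dosed orally once daily for 10 days. Status epilepticus was then induced with LiCa (3 mEq/kg i.p.), atropine sulfate (1 mg/kg i.p.) 30 min before pilocarpine, and pilocarpine HCl (300 mg/kg i.p.) 2 h after LiCa. Normal controls received oral distilled water. Comparators were untreated SE, phenytoin and lamotrigine. One-way ANOVA with Tukey post-hoc; mean ± SD.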

MCF7 [4] = assay: Induction of apoptosis in human MCF7 cells assessed as increase in caspace-7 protein expression at IC50 concentration after 24 hrs by ELISA; assay type: functional
Summary of the method: (§3)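 Cells treated at IC50 for 24 h and lysed in cell extraction buffer. Lysate diluted in standard diluent buffer and human caspase-3, -7, -9, Bax and Bcl-2 quantified by immunoassay kit (pg/mL). Fold change calculated against untreated control cells.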

Mus musculus [5] = assay: Anticonvulsant activity against mouse model of LiCa/pilocarpine-induced status epilepticus assessed as total power at 20 mg/kg, po for 10 days by EEG method relative to control; assay type: functional; details: time 10 day; summary of the method: as §2
Mus musculus [6] = assay: Anticonvulsant activity against mouse model of LiCa/pilocarpine-induced status epilepticus assessed as power pV2 at 20 mg/kg, po for 10 days by EEG method relative to control; assay type: functional; details: time 10 day; summary of the method: as §2
MCF7 [7] = assay: Induction of cell cycle arrest in human MCF7 cells assessed as cell accumulation at G1 phase at IC50 concentration after 24 hrs by propidium iodide staining based flow cytometric analysis (reference value: 53.77%); assay type: functional
MCF7 [8] = assay: Induction of apoptosis in human MCF7 cells assessed as increase in Bax protein expression at IC50 concentration after 24 hrs by ELISA; assay type: functional; summary of the method: as §3
MCF7 [9] = assay: Induction of apoptosis in human MCF7 cells assessed as decrease in Bcl-2 protein expression at IC50 concentration after 24 hrs by ELISA; assay type: functional; summary of the method: as §3
Mus musculus [10] = assay: Anticonvulsant activity against mouse model of LiCa/pilocarpine-induced status epilepticus assessed as Glutamate level in brain at 20 mg/kg, po for 10 days by ELISA relative to control; assay type: functional; details: time 10 day; summary of the method: as §2
MCF7 [11] = assay: Induction of apoptosis in human MCF7 cells assessed as increase in early apoptotic cells at IC50 concentration after 24 hrs by annexin-V-FITC/PI staining based flow cytometric analysis; assay type: functional
[12] = target: Epidermal growth factor receptor (Homo sapiens, UniProt P00533, T790M); assay: Inhibition of EGFR T790M mutant (unknown origin)
Mus musculus [13] = assay: Anticonvulsant activity against mouse model of LiCa/pilocarpine-induced status epilepticus assessed as alpha at 20 mg/kg, po for 10 days by EEG method relative to control; assay type: functional; details: time 10 day; summary of the method: as §2
Mus musculus [14] = assay: Anticonvulsant activity against mouse model of LiCa/pilocarpine-induced status epilepticus assessed as MDA level in brain at 20 mg/kg, po for 10 days by calorimetric method relative to control; assay type: functional; details: time 10 day; summary of the method: as §2
MCF7 [15] = assay: Induction of apoptosis in human MCF7 cells assessed as increase in caspace-9 protein expression at IC50 concentration after 24 hrs by ELISA; assay type: functional; summary of the method: as §3
MCF7 [16] = assay: Induction of apoptosis in human MCF7 cells assessed as early apoptotic cells at IC50 concentration after 24 hrs by annexin-V-FITC/PI staining based flow cytometric analysis (reference value: 0.84%)
Mus musculus [17] = assay: Anticonvulsant activity against mouse model of LiCa/pilocarpine-induced status epilepticus assessed as amplitude at 20 mg/kg, po for 10 days by EEG method relative to control; assay type: functional; details: time 10 day; summary of the method: as §2
Mus musculus [18] = assay: Anticonvulsant activity against mouse model of LiCa/pilocarpine-induced status epilepticus assessed as total power density at 20 mg/kg, po for 10 days by EEG method relative to control; assay type: functional; details: time 10 day; summary of the method: as §2
MCF7 [19] = assay: Induction of apoptosis in human MCF7 cells assessed as increase in Bax/Bcl-2 ratio at IC50 concentration after 24 hrs by ELISA; assay type: functional, cell-based; summary of the method: as §3
MCF7 [20] = assay: Induction of apoptosis in human MCF7 cells assessed as increase in late apoptotic cells at IC50 concentration after 24 hrs by annexin-V-FITC/PI staining based flow cytometric analysis; assay type: functional
[21] = target: T1, Receptor tyrosine-protein kinase erbB-2; assay: Inhibition of HER2 (unknown origin); summary of the method: as §1
Mus musculus [22] = assay: Anticonvulsant activity against mouse model of LiCa/pilocarpine-induced status epilepticus assessed as mean power frequency at 20 mg/kg, po for 10 days by EEG method relative to control; assay type: functional; details: time 10 day; summary of the method: as §2
MCF7 [23] = assay: Induction of cell cycle arrest in human MCF7 cells assessed as cell accumulation at pre-G1 phase at IC50 concentration after 24 hrs by propidium iodide staining based flow cytometric analysis (reference value: 1.49%); assay type: functional
Mus musculus [24] = assay: Anticonvulsant activity against mouse model of LiCa/pilocarpine-induced status epilepticus assessed as amplitude density at 20 mg/kg, po for 10 days by EEG method relative to control; assay type: functional; details: time 10 day; summary of the method: as §2
Mus musculus [25] = assay: Anticonvulsant activity against mouse model of LiCa/pilocarpine-induced status epilepticus assessed as theta at 20 mg/kg, po for 10 days by EEG method relative to control; assay type: functional; details: time 10 day; summary of the method: as §2
Mus musculus [26] = assay: Anticonvulsant activity against mouse model of LiCa/pilocarpine-induced status epilepticus assessed as delta at 20 mg/kg, po for 10 days by EEG method relative to control; assay type: functional; details: time 10 day; summary of the method: as §2
Mus musculus [27] = assay: Anticonvulsant activity against mouse model of LiCa/pilocarpine-induced status epilepticus assessed as GABA level in brain at 20 mg/kg, po for 10 days by ELISA relative to control; assay type: functional; details: time 10 day; summary of the method: as §2
Mus musculus [28] = assay: Anticonvulsant activity against mouse model of LiCa/pilocarpine-induced status epilepticus assessed as GSH level in brain at 20 mg/kg, po for 10 days by calorimetric method relative to control; assay type: functional; details: time 10 day; summary of the method: as §2
MCF7 [29] = assay: Induction of cell cycle arrest in human MCF7 cells assessed as cell accumulation at S phase at IC50 concentration after 24 hrs by propidium iodide staining based flow cytometric analysis (reference value: 42.34%); assay type: functional
MCF7 [30] = assay: Induction of cell cycle arrest in human MCF7 cells assessed as cell accumulation at G2/M phase at IC50 concentration after 24 hrs by propidium iodide staining based flow cytometric analysis (reference value: 3.89%); assay type: functional
MCF7 [31] = assay: Induction of apoptosis in human MCF7 cells assessed as increase in caspace-3 protein expression at IC50 concentration after 24 hrs by ELISA; assay type: functional; summary of the method: as §3
MCF7 [32] = assay: Induction of cell cycle arrest in human MCF7 cells assessed as cell increase in accumulation at G2/M phase at IC50 concentration after 24 hrs by propidium iodide staining based flow cytometric analysis; assay type: functional

T1 sequence (P04626 whole entry): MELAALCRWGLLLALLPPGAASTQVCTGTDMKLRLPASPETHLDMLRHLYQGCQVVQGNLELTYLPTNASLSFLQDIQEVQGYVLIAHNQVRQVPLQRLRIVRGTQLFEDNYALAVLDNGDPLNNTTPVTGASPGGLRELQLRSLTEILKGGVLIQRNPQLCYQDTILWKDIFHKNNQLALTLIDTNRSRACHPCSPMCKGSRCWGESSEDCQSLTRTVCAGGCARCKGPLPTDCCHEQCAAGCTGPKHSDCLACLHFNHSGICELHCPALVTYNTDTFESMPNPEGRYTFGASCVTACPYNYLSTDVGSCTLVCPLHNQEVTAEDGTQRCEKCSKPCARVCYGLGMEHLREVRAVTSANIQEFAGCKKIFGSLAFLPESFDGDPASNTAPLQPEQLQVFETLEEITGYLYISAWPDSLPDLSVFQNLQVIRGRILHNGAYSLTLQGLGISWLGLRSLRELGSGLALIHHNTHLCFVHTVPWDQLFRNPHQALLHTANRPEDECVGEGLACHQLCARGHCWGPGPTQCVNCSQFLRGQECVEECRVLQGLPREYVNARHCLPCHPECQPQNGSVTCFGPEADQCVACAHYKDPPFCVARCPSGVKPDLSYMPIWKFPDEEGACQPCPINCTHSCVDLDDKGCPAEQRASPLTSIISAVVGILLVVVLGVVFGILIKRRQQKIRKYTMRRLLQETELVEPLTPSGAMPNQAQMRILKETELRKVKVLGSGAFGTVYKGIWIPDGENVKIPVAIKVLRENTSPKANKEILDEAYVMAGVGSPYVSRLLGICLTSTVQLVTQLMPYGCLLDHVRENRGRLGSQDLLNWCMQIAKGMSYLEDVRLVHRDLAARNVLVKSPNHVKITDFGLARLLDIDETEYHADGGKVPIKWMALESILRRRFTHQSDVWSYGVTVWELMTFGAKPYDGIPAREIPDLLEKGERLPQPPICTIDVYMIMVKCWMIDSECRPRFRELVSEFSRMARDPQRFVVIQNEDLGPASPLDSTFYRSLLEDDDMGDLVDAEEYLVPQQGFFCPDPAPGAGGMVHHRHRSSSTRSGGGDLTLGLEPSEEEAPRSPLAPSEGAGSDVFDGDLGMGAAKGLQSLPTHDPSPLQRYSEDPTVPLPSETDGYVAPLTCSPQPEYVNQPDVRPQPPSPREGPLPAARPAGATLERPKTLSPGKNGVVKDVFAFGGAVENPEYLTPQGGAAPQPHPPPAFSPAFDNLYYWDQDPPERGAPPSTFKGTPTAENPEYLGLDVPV
Chain of Epidermal growth factor receptor (P00533 25-1210 T790M limits assumed): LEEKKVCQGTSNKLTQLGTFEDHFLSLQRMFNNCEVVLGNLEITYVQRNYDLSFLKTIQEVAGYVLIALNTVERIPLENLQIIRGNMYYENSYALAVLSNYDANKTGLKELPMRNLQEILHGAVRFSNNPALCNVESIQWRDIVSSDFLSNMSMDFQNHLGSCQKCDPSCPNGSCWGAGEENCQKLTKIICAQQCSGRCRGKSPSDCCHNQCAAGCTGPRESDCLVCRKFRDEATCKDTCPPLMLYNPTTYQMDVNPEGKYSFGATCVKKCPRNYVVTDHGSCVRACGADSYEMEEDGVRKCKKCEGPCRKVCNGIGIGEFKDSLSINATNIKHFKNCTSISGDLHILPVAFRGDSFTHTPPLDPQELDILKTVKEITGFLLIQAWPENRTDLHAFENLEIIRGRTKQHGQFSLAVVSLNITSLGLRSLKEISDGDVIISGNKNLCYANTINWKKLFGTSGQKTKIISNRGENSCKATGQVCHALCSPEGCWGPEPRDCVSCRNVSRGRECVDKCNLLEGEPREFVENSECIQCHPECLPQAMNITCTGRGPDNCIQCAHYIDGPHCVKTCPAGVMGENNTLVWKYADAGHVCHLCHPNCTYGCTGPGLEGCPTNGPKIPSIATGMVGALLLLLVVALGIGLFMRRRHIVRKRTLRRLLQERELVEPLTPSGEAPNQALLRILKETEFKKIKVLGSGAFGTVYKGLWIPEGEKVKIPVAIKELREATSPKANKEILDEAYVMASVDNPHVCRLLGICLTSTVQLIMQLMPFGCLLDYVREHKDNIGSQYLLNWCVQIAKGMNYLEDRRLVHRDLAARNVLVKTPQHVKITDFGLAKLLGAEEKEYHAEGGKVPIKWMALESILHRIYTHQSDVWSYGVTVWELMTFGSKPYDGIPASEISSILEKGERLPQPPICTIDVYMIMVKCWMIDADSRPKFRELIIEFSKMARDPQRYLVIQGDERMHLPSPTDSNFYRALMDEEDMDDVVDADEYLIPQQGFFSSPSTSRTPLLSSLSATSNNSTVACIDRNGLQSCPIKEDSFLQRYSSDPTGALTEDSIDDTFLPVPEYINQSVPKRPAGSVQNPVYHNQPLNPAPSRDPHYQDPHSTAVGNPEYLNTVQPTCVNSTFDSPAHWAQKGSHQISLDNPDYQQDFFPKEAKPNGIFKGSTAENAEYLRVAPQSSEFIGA

COc1ccc(/C=C2/N=C(c3ccc(Cl)cc3)N(C(=O)Cc3nc4c(c(C)nn4-c4ccccc4)c(=O)[nH]3)NC2=O)cc1
inhibition [1]: 86.7%
Activity (MCF7 [2]): 13.9%
IC50 (WI-38): 54.9 nM
Activity (Mus musculus [3]): -20.21%
fold change (FC) (MCF7 [4]): 7.9
Activity (Mus musculus [5]): 13.12%
Activity (Mus musculus [6]): 132.38%
Activity (MCF7 [7]): 25.09%
fold change (FC) (MCF7 [8]): 5.6
fold change (FC) (MCF7 [9]): 3.4
Activity (Mus musculus [10]): -36.07%
fold change (FC) (MCF7 [11]): 5.6
IC50 [12]: 227 nM
Activity (Mus musculus [13]): 28.04%
Activity (Mus musculus [14]): -50%
fold change (FC) (MCF7 [15]): 22.9
Activity (MCF7 [16]): 4.98%
Activity (Mus musculus [17]): 47.56%
Activity (Mus musculus [18]): 174.78%
Activity (MCF7 [19]): Active
fold change (FC) (MCF7 [20]): 29.5
IC50 [21]: 866 nM
Activity (Mus musculus [22]): -28.59%
Activity (MCF7 [23]): 22.12%
Activity (Mus musculus [24]): 67.48%
Activity (Mus musculus [25]): 55.17%
Activity (Mus musculus [26]): 258.15%
Activity (Mus musculus [27]): 71.54%
Activity (Mus musculus [28]): 179.51%
Activity (MCF7 [29]): 28.34%
Activity (MCF7 [30]): 46.57%
fold change (FC) (MCF7 [31]): 12
fold change (FC) (MCF7 [32]): 11.97
